As usually defined, the IC50 is the concentration at which inhibition is half-maximal. Low readings indicate higher potency, high ones lower potency.

Holding throughout (format): biochemical
The target in assay [1] is S. japonicum GST (Schistosoma japonicum, UniProt P08515). The assay can be described thus: 1,536-well luminescence GST inhibition assay, S. japonicum GST. The gist of the method: (§1)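 GST at 5 nM (hGST P1-1 125 nM) with GSH in 50 mM HEPES pH 7.5, 0.01% Tween-20. Pin-added test compound (1:2 16-point or 1:3 8-point series), 10 or 15 min RT. Substrate: PBI 1155 20 μM (S. japonicum), PBI 3773 10 μM (A1-1, M1-1, A4-4), PBI 1158 100 μM (P1-1). Reaction 40 min (P1-1 60 min) RT, then luciferase detection reagent and luminescence read. Percent inhibition from median catalyzed and no-enzyme controls; duplicate wells; curve-fitted IC50.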

Assay [2] addresses hGST P1-1 (Homo sapiens, UniProt P09211). Description: 1,536-well luminescence GST inhibition assay, hGST P1-1. The gist of the method:
as §1

The target of assay [3] is T1, hGST M1-1 (Homo sapiens, UniProt P09488).
T1 sequence (P09488 2-218 limits assumed): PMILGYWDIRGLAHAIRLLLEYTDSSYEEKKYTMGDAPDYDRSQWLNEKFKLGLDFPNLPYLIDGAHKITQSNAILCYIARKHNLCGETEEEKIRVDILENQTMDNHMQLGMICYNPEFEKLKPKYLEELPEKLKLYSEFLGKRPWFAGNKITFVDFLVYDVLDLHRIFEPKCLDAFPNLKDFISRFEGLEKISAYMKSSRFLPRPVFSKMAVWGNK
Description: 1,536-well luminescence GST inhibition assay, hGST M1-1. The following applies: for IC50: 5 nM hGST M1-1, 10 μM PBI 3773, 40 min. In a few lines:
as §1

Assay [4] has as its system GSTs (hGST A1-1, mGST A4-4, hGST M1-1, hGST P1-1, S. japonicum GST). The assay can be described thus: 1,536-well luminescence GST inhibition assay, all GSTs tested. The gist of the method: as §1

Chain of hGST P1-1 (P09211 2-210 limits assumed): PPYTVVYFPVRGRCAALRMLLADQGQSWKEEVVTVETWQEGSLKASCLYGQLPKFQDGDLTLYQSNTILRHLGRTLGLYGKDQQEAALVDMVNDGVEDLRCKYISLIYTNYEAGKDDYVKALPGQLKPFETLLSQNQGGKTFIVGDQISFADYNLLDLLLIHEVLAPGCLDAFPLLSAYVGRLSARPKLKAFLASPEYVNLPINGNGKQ
Chain of S. japonicum GST (P08515 whole entry): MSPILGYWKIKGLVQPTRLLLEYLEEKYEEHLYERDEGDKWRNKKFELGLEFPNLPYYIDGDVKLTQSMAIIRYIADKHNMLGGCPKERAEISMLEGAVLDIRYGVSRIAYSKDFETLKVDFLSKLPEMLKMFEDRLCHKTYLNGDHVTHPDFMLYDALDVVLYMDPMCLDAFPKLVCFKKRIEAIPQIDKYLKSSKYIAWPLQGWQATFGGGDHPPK

In the case of `Nc1c(S(=O)(=O)O)cc(Nc2ccc(Nc3nc(Cl)nc(Nc4cccc(S(=O)(=O)O)c4)n3)c(S(=O)(=O)O)c2)c2c1C(=O)c1ccccc1C2=O` [Reactive Blue 2], the midpoint of inhibition in assay [1], the IC50, lay at 63 nM. For the same compound, the “onset of luminescence quenching relative to IC50” value in assay [1] (S. japonicum GST) is “several hundred times greater”; in assay [2] (hGST P1-1) it was “approximately 60 fold”. Besides, the “onset of luminescence decrease relative to IC50” value in assay [3] (hGST M1-1) came to 8 fold.
Turning to `NC(CCC(=O)NC(CSc1ccc([N+](=O)[O-])c2nonc12)C(=O)NCC(=O)O)C(=O)O` (stereo not shown) [NBD-GS], the IC50 in assay [3] was determined as 24400 nM. This lies in the double-digit micromolar range.
For `NC(CCC(=O)NC(CSc1ccc(C(=O)OCCOCCOCCOCCOC(=O)c2ccc(SCC(NC(=O)CCC(N)C(=O)O)C(=O)NCC(=O)O)c([N+](=O)[O-])c2)cc1[N+](=O)[O-])C(=O)NCC(=O)O)C(=O)O` (stereo not shown) [Bis-(NB-GS)], in assay [3], 191 nM corresponded to half-maximal inhibition (IC50). Also, in assay [3] (hGST M1-1), the “fold difference in IC50 (NBD-GS vs Bis-(NB-GS))” value is ~ 130 fold.
As for `O=C1OC(c2ccc(O)c(S(=O)(=O)O)c2)(c2ccc(O)c(S(=O)(=O)O)c2)c2c(Br)c(Br)c(Br)c(Br)c21` [bromosulfalein], the “inhibition (in words)” value in assay [2] (125 nM hGST P1-1, 100 μM PBI 1158, 60 min) was “lack of inhibition”.
`O=[N+]([O-])c1ccc(SCCCCCCCCO)c2nonc12` [NBD-8-OH]: the “inhibitory activity (in words)” value in assay [4] (against the GSTs tested) is reported as “single-digit micromolar or better”.
In the case of `O=[N+]([O-])c1ccc(Cl)c([N+](=O)[O-])c1` [CDNB, 1-chloro-2,4-dinitrobenzene], the “inhibition (in words)” value in assay [4] (top concentrations tested near 100 μM) was “partial inhibition only at the top concentrations tested”.

For the origin of these results see paper PMC2864799 (Assay and drug development technologies, 2010).
